From ChEMBL document CHEMBL4371095, “Triazole-Based Inhibitors of the Wnt/β-Catenin Signaling Pathway Improve Glucose and Lipid Metabolisms in Diet-Induced Obese Mice” (J Med Chem, 2019)
Active and inactive are the calls of the source. The calls are words filed in the database; no cut-off is given here.

Key:
[1] = Inhibition of LiCl activated Wnt/beta-catenin signaling (unknown origin) expressed in HEK293 cells harboring TCF/LEF-responsive luciferase preincubated with cells followed by LiCl addition and measured after 24 hrs by luciferase reporter gene assay; assay type: cell-based; conditions: Homo sapiens
Outline: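 HEK293 cells carrying the TCF/LEF TOPFlash firefly luciferase reporter were stimulated with LiCl and treated with compound for 24 h. Luminescence was read, and IC50 was fitted from concentration–response data; mean ± S.D., n = 4.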

Axin-1 (Homo sapiens) = Axin-1 (Homo sapiens) (UniProt O15169); assay: Stabilization of Axin1 protein in HEK293 cells assessed as increase in cytoplasmic punctas at 1 uM after 14 hrs by DAPI staining based confocal microscopic method; assay type: cell-based
Outline: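 HEK293 cells on poly-D-lysine slides were treated with 1 μM compound for 14 h. Cells were fixed in 10% formalin for 20 min, permeabilized with methanol, blocked with 5% BSA, stained overnight for Axin1 with secondary antibody for 2 h, counterstained with DAPI, and imaged by confocal microscopy.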

HEK293 [2] = assay: Inhibition of Wnt3a activated Wnt/beta-catenin/Axin signaling (unknown origin) expressed in HEK293 cells assessed as stabilization of Axin1 protein at 1 to 10 uM after 2 hrs by Western blot method; assay type: cell-based; conditions: Homo sapiens
Outline: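 HEK293 cells stimulated with WNT3a were treated with compound for 2 h. Cells were lysed in 10 mM HEPES, 100 μM EDTA, 10 mM KCl, 0.5% NP40, protein was quantified by BCA, and β-catenin and Axin1 were resolved on 10% SDS-PAGE and immunoblotted.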

HEK293 [3] = assay: Inhibition of Wnt/beta-catenin/Axin signaling (unknown origin) expressed in HEK293 cells assessed as increase in Axin binding to beta-catenin after 12 hrs by immunoprecipitation method; assay type: cell-based; conditions: Homo sapiens
HEK293 [4] = assay: Inhibition of Wnt/beta-catenin signaling (unknown origin) expressed in HEK293 cells harboring TCF/LEF-responsive luciferase assessed as luminescence at 20 nM measured after 24 hrs by luciferase reporter gene assay relative to control; assay type: cell-based; parameters: scale not given: the % may be the effect or the level left; conditions: Homo sapiens
Outline: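 HEK293 cells carrying siRNA knockdown of GSK3β, Axin or CK1α (36 h transfection) were treated with or without 20 nM compound for 24 h. TCF/LEF reporter luminescence was read relative to control, mean ± S.D., n = 3.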

[5] = target: Glycogen synthase kinase-3 beta (Homo sapiens, UniProt P49841); assay: Binding affinity to recombinant full length human N-terminal GST-tagged GSK3beta expressed in sf9 cells by SPR analysis
Outline: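 Recombinant GST-tagged human GSK3β. Binding was measured by surface plasmon resonance at a biosensor core facility, and K_D was determined.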

SW480 = assay: Inhibition of Wnt/beta-catenin signaling in human SW480 cells harboring APC mutant at 50 nM after 24 hrs by luciferase reporter gene assay; assay type: cell-based
Mus musculus [6] = species: Mus musculus; assay: Inhibition of Wnt/beta-catenin/Axin signaling in mouse hepatocytes assessed as decrease in G6PASE mRNA level at 5 uM by qPCR analysis; assay type: cell-based
Outline: (§1)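 Normal mouse hepatocytes were treated with 5 μM compound, and lipogenic and gluconeogenic gene mRNA was measured by qPCR; mean ± S.D. of triplicates.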

Mus musculus [7] = species: Mus musculus; assay: Inhibition of Wnt/beta-catenin/Axin signaling in mouse hepatocytes assessed as decrease in FASN mRNA level at 5 uM by qPCR analysis; assay type: cell-based; outline: as §1
Mus musculus [8] = species: Mus musculus; assay: Inhibition of Wnt/beta-catenin/Axin signaling in mouse hepatocytes assessed as decrease in SCD1 mRNA level at 5 uM by qPCR analysis; assay type: cell-based; outline: as §1
[9] = Toxicity in high fat diet fed mouse up to 200 mg/kg, ip by LC-MS analysis; assay type: organism-based; conditions: in vivo
Mus musculus [10] = assay: Decrease in hepatic PEPCK mRNA level in high fat diet fed C57BL/6J mouse at 40 mg/kg, ip administered every 2 days for 11 weeks by qPCR analysis; assay type: functional, organism-based
Outline: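 Male mice, 8 weeks old, fed a 45% kcal fat diet for 6 weeks, then dosed i.p. every 2 days in corn oil vehicle for 11 weeks. Liver mRNA of the indicated genes was quantified at sacrifice; mean ± SEM, n = 5 per group.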

Mus musculus [11] = assay: Effect on hepatic CycD1 mRNA level in normal chow diet fed C57BL/6J mouse at 40 mg/kg, ip administered every 2 days for 11 weeks by qPCR analysis; assay type: ADME, organism-based; conditions: in vivo
Outline: (§2)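 Male mice, 8 weeks old, kept on normal chow throughout and dosed i.p. every 2 days in corn oil vehicle for 11 weeks. Body weight gain, liver/body weight ratio, and liver mRNA of the indicated genes were measured at sacrifice; mean ± SEM, n = 5 per group where stated.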

Mus musculus [12] = assay: Effect on hepatic PEPCK mRNA level in normal chow diet fed C57BL/6J mouse at 40 mg/kg, ip administered every 2 days for 11 weeks by qPCR analysis; assay type: ADME, organism-based; conditions: in vivo; outline: as §2
Mus musculus [13] = assay: Effect on hepatic GCK mRNA level in normal chow diet fed C57BL/6J mouse at 40 mg/kg, ip administered every 2 days for 11 weeks by qPCR analysis; assay type: ADME, organism-based; conditions: in vivo; outline: as §2
Mus musculus [14] = assay: Effect on hepatic SCD1 mRNA level in normal chow diet fed C57BL/6J mouse at 40 mg/kg, ip administered every 2 days for 11 weeks by qPCR analysis; assay type: ADME, organism-based; conditions: in vivo; outline: as §2
Mus musculus [15] = assay: Effect on body weight gain in normal chow diet fed C57BL/6J mouse at 40 mg/kg, ip administered every 2 days for 11 weeks; assay type: ADME, organism-based; conditions: in vivo; outline: as §2
[16] = Toxicity in high fat diet fed C57BL/6J mouse assessed as serum ALT level at 40 mg/kg, ip administered every 2 days for 11 weeks (reference value: 63.3 +/- 26.9 U/L); assay type: organism-based; conditions: in vivo
[17] = Toxicity in high fat diet fed C57BL/6J mouse assessed as serum alkaline phosphatase level at 40 mg/kg, ip administered every 2 days for 11 weeks (reference value: 58.3 +/- 3.8 U/L); assay type: organism-based; conditions: in vivo
[18] = Toxicity in high fat diet fed C57BL/6J mouse assessed as serum triglyceride level at 40 mg/kg, ip administered every 2 days for 11 weeks (reference value: 93.5 +/- 12.1 mg/dl); assay type: organism-based; conditions: in vivo
[19] = Toxicity in normal chow diet fed C57BL/6J mouse assessed as serum ALT level at 40 mg/kg, ip administered every 2 days for 11 weeks (reference value: 20 +/- 5.1 U/L); assay type: organism-based; conditions: in vivo
[20] = Toxicity in normal chow diet fed C57BL/6J mouse assessed as serum alkaline phosphatase level at 40 mg/kg, ip administered every 2 days for 11 weeks (reference value: 66.5 +/- 1.8 U/L); assay type: organism-based; conditions: in vivo
[21] = Toxicity in normal chow diet fed C57BL/6J mouse assessed as serum AST level at 40 mg/kg, ip administered every 2 days for 11 weeks (reference value: 119 +/- 28.3 U/L); assay type: organism-based; conditions: in vivo
[22] = Toxicity in normal chow diet fed C57BL/6J mouse assessed as serum total bilirubin level at 40 mg/kg, ip administered every 2 days for 11 weeks (reference value: 0.2 mg/dl); assay type: organism-based; conditions: in vivo
[23] = Toxicity in normal chow diet fed C57BL/6J mouse assessed as serum triglyceride level at 40 mg/kg, ip administered every 2 days for 11 weeks (reference value: 69 +/- 2.5 mg/dl); assay type: organism-based; conditions: in vivo

Glycogen synthase kinase-3 beta, sequence (P49841 whole entry): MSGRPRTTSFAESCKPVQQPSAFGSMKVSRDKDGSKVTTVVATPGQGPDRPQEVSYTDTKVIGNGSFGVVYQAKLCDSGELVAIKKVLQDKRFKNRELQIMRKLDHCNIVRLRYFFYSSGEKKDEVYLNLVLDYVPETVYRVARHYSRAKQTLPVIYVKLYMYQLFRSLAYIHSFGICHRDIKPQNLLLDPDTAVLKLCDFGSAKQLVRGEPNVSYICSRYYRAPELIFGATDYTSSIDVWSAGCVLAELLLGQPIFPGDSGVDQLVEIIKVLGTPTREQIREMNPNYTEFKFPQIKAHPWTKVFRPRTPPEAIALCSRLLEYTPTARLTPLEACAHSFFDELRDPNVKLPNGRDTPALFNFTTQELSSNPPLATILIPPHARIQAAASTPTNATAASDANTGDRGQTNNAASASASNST
Axin-1 (Homo sapiens), sequence (O15169 whole entry): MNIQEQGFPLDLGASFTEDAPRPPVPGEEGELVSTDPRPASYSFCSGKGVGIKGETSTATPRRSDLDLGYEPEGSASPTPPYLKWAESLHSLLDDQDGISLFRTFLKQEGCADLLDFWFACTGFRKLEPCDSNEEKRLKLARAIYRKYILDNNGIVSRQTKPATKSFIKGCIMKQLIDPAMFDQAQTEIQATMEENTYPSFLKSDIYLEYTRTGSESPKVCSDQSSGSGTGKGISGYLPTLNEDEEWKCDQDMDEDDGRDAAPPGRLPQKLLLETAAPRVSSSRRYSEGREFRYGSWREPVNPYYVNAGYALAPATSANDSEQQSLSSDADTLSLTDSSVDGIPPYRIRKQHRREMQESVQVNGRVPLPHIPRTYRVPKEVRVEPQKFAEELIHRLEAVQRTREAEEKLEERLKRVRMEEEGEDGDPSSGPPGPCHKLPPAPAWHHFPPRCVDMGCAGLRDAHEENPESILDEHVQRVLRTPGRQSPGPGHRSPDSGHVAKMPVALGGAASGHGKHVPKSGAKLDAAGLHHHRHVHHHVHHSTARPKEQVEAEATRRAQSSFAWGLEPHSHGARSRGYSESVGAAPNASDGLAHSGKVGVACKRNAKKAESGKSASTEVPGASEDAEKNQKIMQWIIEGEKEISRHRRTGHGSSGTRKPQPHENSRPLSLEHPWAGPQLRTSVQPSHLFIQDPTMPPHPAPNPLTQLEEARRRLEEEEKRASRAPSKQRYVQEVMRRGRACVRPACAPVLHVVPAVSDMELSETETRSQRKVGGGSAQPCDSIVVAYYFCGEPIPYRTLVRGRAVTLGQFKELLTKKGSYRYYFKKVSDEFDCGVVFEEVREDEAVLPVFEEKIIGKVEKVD

- IC50 [1]: 6 nM
- Activity (Axin-1 (Homo sapiens)): Active
- Kd [5]: 4300 nM
- inhibition (Mus musculus [6]): Active
Structure (SMILES): Cc1ccccc1-n1nnc(C(=O)Nc2ccc3ccccc3n2)c1C
- inhibition (HEK293 [2]): Active
- inhibition (HEK293 [3]): Active
- Activity (HEK293 [4]): 40%
- inhibition (SW480): Active
- inhibition (Mus musculus [7]): Active
- inhibition (Mus musculus [8]): Active
- Activity [9]: Non-Toxic
- Activity (Mus musculus [10]): Active
- Activity (Mus musculus [11]): Non-Toxic
- Activity (Mus musculus [12]): Non-Toxic
- Activity (Mus musculus [13]): Non-Toxic
- Activity (Mus musculus [14]): Non-Toxic
- Activity (Mus musculus [15]): Non-Toxic
- Activity [16]: 21 U/L
- Activity [17]: 51 U/L
- Activity [18]: 85.3 mg/dL
- Activity [19]: 12.8 U/L
- Activity [20]: 57.5 U/L
- Activity [21]: 74.5 U/L
- Activity [22]: 0.2 mg/dL
- Activity [23]: 55 mg/dL
